Measurements as given in ChEMBL document CHEMBL3877310, “Rickettsia prowazekii methionine aminopeptidase as a promising target for the development of antibacterial agents” (Bioorg Med Chem, 2017).
pIC50: −log10 of the molar value. Activity calls are given as the source filed them. The rule behind the calls is not given here.

What was measured:
[1] = species: Rattus norvegicus; assay: Cytotoxicity against CD rat primary pulmonary vascular endothelial cells assessed as reduction in cell viability at 0.003 to 3 uM measured after 72 hrs by WST1 assay; assay type: toxicity, cell-based
In short: (§1)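 Uninfected primary CD-rat pulmonary ECs (passage <15, DMEM high glucose/10% FBS/4 mM L-glutamine, 37 °C, 5% CO2) exposed to compounds over graded ranges with 0.3% DMSO as solvent. Viability read as WST-1 metabolism.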

[2] = (§2) Antibacterial activity against Rickettsia prowazekii str. Breinl infected with 50:1 multiplicity of infection in CD rat primary pulmonary vascular endothelial cells assessed as restoration of host cell viability by measuring fold reduction in viability at 0.003 to 3 uM measured 72 hrs post infection by WST1 assay relative to control; assay type: functional
[3] = test system: Endothelial cell; assay: Antibacterial activity against Rickettsia prowazekii str. Breinl infected in CD rat primary pulmonary vascular endothelial cells assessed as protection against bacterial infection by measuring restoration of host cell viability at 0.003 to 3 uM measured 72 hrs post infection by WST1 assay; assay type: functional, cell-based
[4] = test system: Endothelial cell; assay: Antibacterial activity against Rickettsia prowazekii str. Breinl infected in CD rat primary pulmonary vascular endothelial cells assessed as bacterial shape change at 25 ug/ml measured 72 hrs post infection by Hoechst 33258/phalloidin staining based fluorescence microscopic analysis; assay type: functional
[5] = species: Rattus norvegicus; assay: Cytotoxicity against CD rat primary pulmonary vascular endothelial cells assessed as reduction in cell viability at 0.03 to 30 uM measured after 72 hrs by WST1 assay; assay type: toxicity, cell-based; in short: as §1
[6] = biological target: Methionine aminopeptidase 2 (Homo sapiens, UniProt P50579); assay: Inhibition of recombinant full length human N-terminal GST/His6-tagged methionine aminopeptidase 2 expressed in baculovirus infected sf9 cells using methionylprolyl-p-nitroanilide as substrate preincubated for 20 mins followed by substrate addition measured for 20 mins in presence of MnCl2 by proline aminopeptidase coupled enzyme assay
Methionine aminopeptidase 2, sequence (P50579 whole entry): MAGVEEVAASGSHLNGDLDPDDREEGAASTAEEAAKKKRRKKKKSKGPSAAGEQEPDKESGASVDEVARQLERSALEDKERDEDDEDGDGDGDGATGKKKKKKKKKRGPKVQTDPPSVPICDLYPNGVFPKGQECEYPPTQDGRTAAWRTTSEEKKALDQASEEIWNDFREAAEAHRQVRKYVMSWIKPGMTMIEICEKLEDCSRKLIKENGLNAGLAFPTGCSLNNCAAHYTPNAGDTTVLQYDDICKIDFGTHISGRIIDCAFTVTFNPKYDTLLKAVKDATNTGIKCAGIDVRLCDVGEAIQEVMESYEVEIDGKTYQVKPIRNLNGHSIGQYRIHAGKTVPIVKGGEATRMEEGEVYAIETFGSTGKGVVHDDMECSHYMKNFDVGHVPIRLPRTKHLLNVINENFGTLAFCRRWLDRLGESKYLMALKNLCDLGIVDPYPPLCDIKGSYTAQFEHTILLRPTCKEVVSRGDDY

[7] = test system: Endothelial cell; assay: Antibacterial activity against Rickettsia prowazekii str. Breinl infected in CD rat primary pulmonary vascular endothelial cells assessed as protection against bacterial infection by measuring restoration of host cell viability at 0.3 to 300 uM measured 72 hrs post infection by WST1 assay; assay type: functional, cell-based
[8] = species: Rattus norvegicus; assay: Cytotoxicity against CD rat primary pulmonary vascular endothelial cells assessed as reduction in cell viability at 0.3 to 300 uM measured after 72 hrs by WST1 assay; assay type: toxicity, cell-based; in short: as §1
[9] = species: Rattus norvegicus; assay: Cytotoxicity against CD rat primary pulmonary vascular endothelial cells assessed as effect on appearance of cell monolayers at 300 uM measured after 72 hrs by Hoechst 33258/phalloidin staining based fluorescence microscopic analysis; assay type: toxicity
[10] = as §2, with “0.3” for “0.003”, “300” for “3”; assay type: functional
[11] = test system: Endothelial cell; assay: Antibacterial activity against Rickettsia prowazekii str. Breinl infected in CD rat primary pulmonary vascular endothelial cells assessed as bacterial shape change at 300 uM measured 72 hrs post infection by Hoechst 33258/phalloidin staining based fluorescence microscopic analysis; assay type: functional
[12] = biological target: Methionine aminopeptidase 1 (Homo sapiens, UniProt P53582); assay: Inhibition of recombinant full length human His-tagged methionine aminopeptidase 1 expressed in Escherichia coli BL21(DE3) using methionylprolyl-p-nitroanilide as substrate preincubated for 20 mins followed by substrate addition measured for 20 mins in presence of CoCl2 by proline aminopeptidase coupled enzyme assay
[13] = species: Rattus norvegicus; assay: Cytotoxicity against CD rat primary pulmonary vascular endothelial cells assessed as reduction in cell viability at 0.02 to 20 uM measured after 72 hrs by WST1 assay; assay type: toxicity, cell-based; in short: as §1
[14] = species: Rattus norvegicus; assay: Cytotoxicity against CD rat primary pulmonary vascular endothelial cells assessed as reduction in cell viability at 0.0075 to 7.5 uM measured after 72 hrs by WST1 assay; assay type: toxicity, cell-based; in short: as §1
[15] = test system: Endothelial cell; assay: Antibacterial activity against Rickettsia prowazekii str. Breinl infected in CD rat primary pulmonary vascular endothelial cells assessed as protection against bacterial infection by measuring restoration of host cell viability at 0.03 to 30 uM measured 72 hrs post infection by WST1 assay; assay type: functional, cell-based

SMILES: O=[N+]([O-])c1cc(CN2CCOCC2)c(O)c2ncccc12
- Activity [1]: Non-Toxic
- fold change (FC) [2]: 1.2
- Activity [3]: Active

SMILES: C[C@H]1c2cccc(O)c2C(=O)C2=C(O)[C@]3(O)C(=O)C(C(N)=O)=C(O)[C@@H](N(C)C)[C@@H]3[C@@H](O)[C@@H]21
- Activity [4]: Active

SMILES: CC(C)(C)c1ccc(CSc2nnc(N)[nH]2)cc1
- Activity [5]: Non-Toxic
- pIC50 [6]: < 4.82

SMILES: Nc1n[nH]c(SCc2ccccc2)n1
- Activity [7]: Active
- Activity [8]: Non-Toxic

SMILES: Nc1nnc(SCc2ccc(Cl)cc2)[nH]1
- Activity [9]: Non-Toxic
- Activity [7]: Active
- Activity [8]: Non-Toxic
- fold change (FC) [10]: 1.2
- Activity [11]: Active

SMILES: Cc1ccc2cccc(O)c2n1 [8-HYDROXY QUINALDINE]
- Activity [1]: Non-Toxic
- pIC50 [12]: < 4.82

SMILES: Oc1c(CN2CCOCC2)cc(Cl)c2cccnc12
- Activity [13]: Non-Toxic

SMILES: O=C(O)c1ccc(-c2ccccc2Cl)o1
- Activity [8]: Non-Toxic

SMILES: CC(C)c1ccc(CSc2nnc(N)[nH]2)cc1
- Activity [5]: Non-Toxic

SMILES: Nc1nnc(SCc2ccc(Cl)cc2Cl)[nH]1
- Activity [5]: Non-Toxic

SMILES: O=C(O)c1ccc(-c2cc(Cl)ccc2Cl)o1
- Activity [8]: Non-Toxic

SMILES: O=[N+]([O-])c1ccc(O)c2ncccc12 [NITROXOLINE]
- Activity [1]: Non-Toxic

SMILES: Nc1nnc(SCc2ccc(F)cc2)[nH]1
- Activity [7]: Active
- Activity [8]: Non-Toxic

SMILES: O=[N+]([O-])c1cc(CN2CCCCC2)c(O)c2ncccc12
- Activity [14]: Non-Toxic

SMILES: Nc1n[nH]c(SCc2ccccc2Cl)n1
- Activity [7]: Active
- Activity [8]: Non-Toxic

SMILES: Oc1ccc(Cl)c2cccnc12 [CLOXYQUIN]
- Activity [15]: Active
- Activity [5]: Non-Toxic

SMILES: Oc1cccc2cccnc12 [OXYQUINOLINE]
- Activity [15]: Active
- Activity [5]: Non-Toxic
- pIC50 [12]: 4.89
- pIC50 [6]: 5.90

SMILES: Cc1ccc(CSc2nnc(N)[nH]2)cc1
- Activity [7]: Active
- Activity [8]: Non-Toxic
